Measurements of several laboratories.
Read-out: enzyme activity
Action: inhibitor
INSR: Insulin receptor (INSR, Homo sapiens, UniProt P06213)
INSR phosphorylated: Insulin receptor, phosphorylated (INSR, Homo sapiens, UniProt P06213)

| SMILES | target | technique | concentration | remaining activity |
| --- | --- | --- | --- | --- |
| CC(C)(C)c1nc2c(s1)c1nc(N)ncc1c1ccc(NS(=O)(=O)c3c(F)cccc3F)c(F)c12 | INSR | radiometric | 1 µM | 112% |
| Cc1cnc(NC2CCOCC2)nc1-n1cnc(C(=O)NC(CN)c2cc(F)cc(Cl)c2)c1 (stereo not drawn) | INSR phosphorylated | radiometric | 1 µM | 104% |
| Cc1[nH]c(/C=C2\C(=O)Nc3ccc(F)cc32)c(C)c1C(=O)N[C@H]1CCN(C(=O)N(C)C)C1 | INSR | – | 1 µM | 87% |
| COc1cc(Cl)c(C(=O)N[C@@H](CN[C@H]2CC[C@@H](N)CC2)Cc2ccc(C#N)cc2)cc1-c1ccc(CN[C@H](C)c2ccc(C)cc2)o1 | INSR | – | 1 µM | 97% |
| O=C(Nc1cnn(-c2csc(C(=O)NC3COC3)c2)c1)Nc1ccccc1Cl | INSR | – | 5 µM | 98.4% |
| Nc1nc(NC2CCCCC2)sc1C(=O)c1ccccc1 | INSR | – | 10 µM | 75% |
| Cc1ccc(NC(=O)c2ccc(C)c(C(F)(F)F)c2)cc1C#Cc1nn(C2CCC(O)CC2)c2ncnc(N)c12 (stereo not drawn) | INSR phosphorylated | – | 10 µM | 89% |
| CCN(CC)c1ccc(C2=NNC(=O)CC2C)cc1[N+](=O)[O-] (stereo not drawn) | INSR | – | 10 µM | 94% |
| FC(F)c1nc2ccccc2n1-c1nc(N2CCOCC2)nc(N2CCOCC2)n1 | INSR | – | 10 µM | 104% |
| CCCOc1ccc(OC)c(F)c1C(=O)c1ccc(C(=O)N[C@@H]2CNC[C@H]2NC(=O)c2ccc3[nH]ncc3c2)cc1 | INSR phosphorylated | – | 10 µM | 98% |
| Cn1c(=O)n(-c2ccc(C(C)(C)C#N)cc2)c2c3cc(-c4cnc5ccccc5c4)ccc3ncc21 | INSR | – | 10 µM | 99% |
| COc1cc(Nc2cnc(C#N)c(O[C@H](C)CN(C)C)n2)ncc1-c1cnn(C)c1 | INSR | radiometric | 10 µM | 84% |
